Assay [1] deals with T1, Cannabinoid receptor 2 (Homo sapiens, UniProt P34972). The assay is described as follows: Displacement of [3H]-CP-55940 from human recombinant CB2 receptor expressed in HEK293 cells at 10 uM. The format is cell-based. A digest of the protocol:
(§1)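 Radioligand binding with human recombinant CB1 and CB2 receptors. The highest concentration tested was 10 µM, and percent displacement was recorded at that concentration. IC50 and Ki were calculated for each receptor. The selectivity index is Ki(CB1)/Ki(CB2).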

In assay [2] the target is T2, Cannabinoid receptor 1 (Homo sapiens, UniProt P21554). The assay is described as follows: Displacement of [3H]-CP-55940 from human recombinant CB1 receptor expressed in HEK293 cells at 10 uM. The format is cell-based. A digest of the protocol: as §1
In general terms: Loss of bound radioactivity is the signal in a displacement assay; it reports binding, not function.

Assay [3] addresses T3, Fatty-acid amide hydrolase 1 (Rattus norvegicus) (UniProt P97612).
T3 sequence (whole entry): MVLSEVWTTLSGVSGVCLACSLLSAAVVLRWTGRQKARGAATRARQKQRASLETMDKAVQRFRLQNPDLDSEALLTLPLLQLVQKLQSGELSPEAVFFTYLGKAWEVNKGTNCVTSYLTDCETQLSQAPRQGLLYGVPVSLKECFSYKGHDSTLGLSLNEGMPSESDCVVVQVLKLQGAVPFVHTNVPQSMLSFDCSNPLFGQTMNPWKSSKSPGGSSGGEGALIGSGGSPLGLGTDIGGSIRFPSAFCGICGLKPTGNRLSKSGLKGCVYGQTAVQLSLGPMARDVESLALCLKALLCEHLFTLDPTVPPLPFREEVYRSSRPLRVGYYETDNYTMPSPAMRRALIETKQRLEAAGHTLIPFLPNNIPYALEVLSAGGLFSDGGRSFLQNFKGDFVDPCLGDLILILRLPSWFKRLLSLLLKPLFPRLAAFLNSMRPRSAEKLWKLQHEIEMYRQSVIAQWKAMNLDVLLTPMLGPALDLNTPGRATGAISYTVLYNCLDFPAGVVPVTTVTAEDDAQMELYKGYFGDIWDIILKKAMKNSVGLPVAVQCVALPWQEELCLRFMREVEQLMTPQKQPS
In words: Inhibition of FAAH-mediated [14C]anandamide hydrolysis in rat brain membrane assessed as [14C]-ethanolamine production up to 50 uM after 30 mins by scintillation counting. The format is cell membranes.

Assay [4] deals with T1, Cannabinoid receptor 2. In words: Displacement of [3H]-CP-55940 from human recombinant CB2 receptor expressed in HEK293 cells. The format is cell-based. An outline of the steps:
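Radioligand binding assay on human recombinant CB2 receptor. The read-out was percent displacement of radioligand at the highest concentration tested. IC50 values were determined, and Ki values were calculated from them.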

For assay [5], the target named is T2, Cannabinoid receptor 1. In words: Displacement of [3H]-CP-55940 from human recombinant CB1 receptor expressed in HEK293 cells. The format is cell-based. A digest of the protocol:
as §1

The species named for a further assay is Homo sapiens. In words: Selectivity index, ratio of Ki for human recombinant CB1 receptor to Ki for human recombinant CB2 receptor. An outline of the steps: as §1

pIC50, pKi: −log10 of the molar value. Active and inactive are the calls of the source. No cut-off for these calls is given here.

The text below walks through data of ChEMBL document CHEMBL1287804, “Synthesis, binding studies and molecular modeling of novel cannabinoid receptor ligands” (Bioorg Med Chem, 2010).

T2 sequence (P21554 whole entry): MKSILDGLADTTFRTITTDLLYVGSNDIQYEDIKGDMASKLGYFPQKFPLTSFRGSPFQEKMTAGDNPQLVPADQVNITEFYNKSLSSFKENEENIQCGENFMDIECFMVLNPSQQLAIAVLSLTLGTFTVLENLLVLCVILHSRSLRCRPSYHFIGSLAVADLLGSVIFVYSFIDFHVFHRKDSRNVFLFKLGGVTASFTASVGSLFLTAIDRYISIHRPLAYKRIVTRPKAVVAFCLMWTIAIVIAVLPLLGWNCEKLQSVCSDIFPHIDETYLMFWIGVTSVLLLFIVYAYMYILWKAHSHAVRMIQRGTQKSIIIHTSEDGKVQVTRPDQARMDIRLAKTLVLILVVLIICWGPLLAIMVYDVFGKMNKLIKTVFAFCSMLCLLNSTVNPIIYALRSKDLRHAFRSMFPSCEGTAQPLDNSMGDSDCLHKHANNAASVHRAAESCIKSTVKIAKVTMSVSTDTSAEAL
T1 sequence (P34972 whole entry): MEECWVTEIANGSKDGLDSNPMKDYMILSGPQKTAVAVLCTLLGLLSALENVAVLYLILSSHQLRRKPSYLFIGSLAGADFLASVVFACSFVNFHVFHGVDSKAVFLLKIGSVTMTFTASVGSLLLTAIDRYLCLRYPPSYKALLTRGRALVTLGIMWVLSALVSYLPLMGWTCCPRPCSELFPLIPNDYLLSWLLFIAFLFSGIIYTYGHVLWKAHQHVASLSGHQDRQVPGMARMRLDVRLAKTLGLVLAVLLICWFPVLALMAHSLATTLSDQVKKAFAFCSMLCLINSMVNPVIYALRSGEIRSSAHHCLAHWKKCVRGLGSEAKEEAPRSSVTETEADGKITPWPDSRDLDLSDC

For orientation: pIC50 means −log10 of the IC50, conventionally taken in molar units. As a reminder, the pKi is −log10 of the Ki, conventionally taken in molar units. Consider `O=C(/C=C/c1ccc2ccccc2c1)CCC(=O)N1CCCCC1`, for which the Activity on Cannabinoid receptor 2 [1] and on Cannabinoid receptor 1 [2] was below 50% each time. In addition, the inhibition entry in assay [3] was “inactive”. In addition, the pIC50 at Cannabinoid receptor 2 [4] and on Cannabinoid receptor 1 [5] was below 5.00 throughout. In addition, the pKi at Cannabinoid receptor 2 [4] and at Cannabinoid receptor 1 [5] was below 5.00 each time.

On to `CCOC(=O)CNC(=O)CCC(=O)/C=C/c1ccc2ccccc2c1`, for which the Activity at Cannabinoid receptor 2 [1] worked out at 54.6%; on Cannabinoid receptor 1 [2], 5.73%. For the same compound, the inhibition entry in assay [3] was “inactive”. The pIC50 at Cannabinoid receptor 2 [4] is 5.01; at Cannabinoid receptor 1 [5], below 5.00. Further, the values for the pKi on Cannabinoid receptor 2 [4] and at Cannabinoid receptor 1 [5] were 5.60 and below 5.00, respectively. For the same compound, the Ratio Ki in the assay filed under Homo sapiens is above 4.

As to `O=C(/C=C/c1ccc2ccccc2c1)CCC(=O)NCCO`, the Activity was 56.5% on Cannabinoid receptor 2 [1] and 0% on Cannabinoid receptor 1 [2]. In assay [3], the inhibition entry is “inactive”. Moreover, the pIC50 on Cannabinoid receptor 2 [4] is 6.00; on Cannabinoid receptor 1 [5], below 5.00. The pKi was 5.99 at Cannabinoid receptor 2 [4] and below 5.00 at Cannabinoid receptor 1 [5]. The Ratio Ki in the assay filed under Homo sapiens was above 4.41.

With `COc1ccc(/C=C/C(=O)CCC(=O)N2CCCCC2)cc1OC`, the Activity at Cannabinoid receptor 2 [1] is 50%; at Cannabinoid receptor 1 [2], below 50%. Besides, the inhibition result in assay [3] was “inactive”. Also, the pIC50 on Cannabinoid receptor 2 [4] and on Cannabinoid receptor 1 [5] was below 5.00 in each case. Moreover, the pKi at Cannabinoid receptor 2 [4] and on Cannabinoid receptor 1 [5] was below 5.00 each time.

Turning to `O=C(/C=C/c1ccc2ccccc2c1)CCC(=O)N(CCO)CCO`, the Activity on Cannabinoid receptor 2 [1] is 27.3%; at Cannabinoid receptor 1 [2], 1.81%. Moreover, the inhibition entry in assay [3] was “inactive”. Besides, the pIC50 at Cannabinoid receptor 2 [4] and at Cannabinoid receptor 1 [5] was below 5.00 each time. The pKi on Cannabinoid receptor 2 [4] and at Cannabinoid receptor 1 [5] was below 5.00 in each case.

For the compound `O=C(/C=C/c1ccc2ccccc2c1)CCCC(=O)N1CCCCC1`, the Activity on Cannabinoid receptor 2 [1] worked out at 36.8%; at Cannabinoid receptor 1 [2], 34%. Besides, in assay [3], the inhibition entry is “inactive”. For the same compound, the pIC50 at Cannabinoid receptor 2 [4] and on Cannabinoid receptor 1 [5] was below 5.00 throughout. The negative logarithm of the Ki (pKi) on Cannabinoid receptor 2 [4] and at Cannabinoid receptor 1 [5] was below 5.00 in each case.

On to `O=C(O)CCC(=O)/C=C/c1ccc2ccccc2c1`, for which the Activity at Cannabinoid receptor 2 [1] came out at 13.7%; on Cannabinoid receptor 1 [2], 11.8%. In addition, in assay [3], the inhibition entry was “inactive”. Moreover, the negative logarithm of the IC50 (pIC50) on Cannabinoid receptor 2 [4] and on Cannabinoid receptor 1 [5] was below 5.00 each time. The pKi on Cannabinoid receptor 2 [4] and on Cannabinoid receptor 1 [5] was below 5.00 in each case.

For `COc1ccc(/C=C/C(=O)CCC(=O)NCCO)cc1OC`, the Activity on Cannabinoid receptor 2 [1] and at Cannabinoid receptor 1 [2] was below 50% throughout. Moreover, the inhibition entry in assay [3] was “inactive”. Further, the pIC50 at Cannabinoid receptor 2 [4] and at Cannabinoid receptor 1 [5] was below 5.00 throughout. Also, the pKi on Cannabinoid receptor 2 [4] and at Cannabinoid receptor 1 [5] was below 5.00 in each case.

With `O=C(CCC(=O)NCCO)CCc1ccc(-c2ccccc2)cc1`, the Activity on Cannabinoid receptor 2 [1] amounted to 53%; on Cannabinoid receptor 1 [2], 10.9%. Besides, in assay [3], the inhibition entry is “inactive”. The figures for the pIC50 at Cannabinoid receptor 2 [4] and on Cannabinoid receptor 1 [5] were 5.05 and below 5.00, respectively. Further, the figures for the pKi on Cannabinoid receptor 2 [4] and on Cannabinoid receptor 1 [5] were 5.65 and below 5.00, respectively. The Ratio Ki in the assay filed under Homo sapiens was above 4.44.

For the compound `O=C(/C=C/c1ccc2ccccc2c1)CCC(=O)Nc1ccc(O)cc1`, the Activity at Cannabinoid receptor 2 [1] and at Cannabinoid receptor 1 [2] was below 50% throughout. For the same compound, the inhibition result in assay [3] is “inactive”. For the same compound, the negative logarithm of the IC50 (pIC50) on Cannabinoid receptor 2 [4] and on Cannabinoid receptor 1 [5] was below 5.00 in each case. For the same compound, the pKi on Cannabinoid receptor 2 [4] and at Cannabinoid receptor 1 [5] was below 5.00 throughout.

On to `O=C(/C=C/c1ccc2ccccc2c1)CCCC(=O)NCCO`, for which the figures for the Activity at Cannabinoid receptor 2 [1] and on Cannabinoid receptor 1 [2] were 72% and 4.58%, respectively. In addition, in assay [3], the inhibition entry was “inactive”. Also, the pIC50 on Cannabinoid receptor 2 [4] is 5.39; on Cannabinoid receptor 1 [5], below 5.00. In addition, the values for the negative-log Ki (pKi) on Cannabinoid receptor 2 [4] and on Cannabinoid receptor 1 [5] were 5.99 and below 5.00, respectively. In the assay listed under Homo sapiens, the Ratio Ki is above 9.71.

For `C[C@@H](CO)NC(=O)CCCC(=O)/C=C/c1ccc2ccccc2c1`, the Activity at Cannabinoid receptor 2 [1] is 37.7%; on Cannabinoid receptor 1 [2], above 10%. Further, in assay [3], the inhibition entry is “inactive”. Moreover, the pIC50 at Cannabinoid receptor 2 [4] and at Cannabinoid receptor 1 [5] was below 5.00 throughout. The negative logarithm of the Ki (pKi) at Cannabinoid receptor 2 [4] and on Cannabinoid receptor 1 [5] was below 5.00 in each case.

As to `C[C@H](CO)NC(=O)CCC(=O)/C=C/c1ccc2ccccc2c1`, the Activity came to 38.3% at Cannabinoid receptor 2 [1] and 2.48% at Cannabinoid receptor 1 [2]. Besides, the inhibition result in assay [3] is “inactive”. Moreover, the negative-log IC50 (pIC50) on Cannabinoid receptor 2 [4] and on Cannabinoid receptor 1 [5] was below 5.00 in each case. Also, the pKi on Cannabinoid receptor 2 [4] and at Cannabinoid receptor 1 [5] was below 5.00 each time.

On to `COc1ccc(/C=C/C(=O)CCC(=O)Nc2ccc(O)cc2)cc1`, for which the Activity on Cannabinoid receptor 2 [1] and on Cannabinoid receptor 1 [2] was below 50% in each case. In addition, the inhibition entry in assay [3] is “inactive”. Further, the negative-log IC50 (pIC50) on Cannabinoid receptor 2 [4] and at Cannabinoid receptor 1 [5] was below 5.00 throughout. Besides, the pKi on Cannabinoid receptor 2 [4] and at Cannabinoid receptor 1 [5] was below 5.00 in each case.

On to `O=C(CCC(=O)N1CCOCC1)c1ccc(-c2ccccc2)cc1`, for which the Activity on Cannabinoid receptor 2 [1] was 14.9%; at Cannabinoid receptor 1 [2], 12.2%. Besides, in assay [3], the inhibition entry is “inactive”. Also, the pIC50 at Cannabinoid receptor 2 [4] and on Cannabinoid receptor 1 [5] was below 5.00 each time. For the same compound, the pKi on Cannabinoid receptor 2 [4] and at Cannabinoid receptor 1 [5] was below 5.00 each time.

With `O=C(/C=C/c1ccc(-c2ccccc2)cc1)CCC(=O)NCCO`, the Activity was determined as 46.1% on Cannabinoid receptor 2 [1] and 5.25% on Cannabinoid receptor 1 [2]. Moreover, the inhibition entry in assay [3] was “inactive”. In addition, the pIC50 on Cannabinoid receptor 2 [4] and at Cannabinoid receptor 1 [5] was below 5.00 in each case. Further, the negative-log Ki (pKi) at Cannabinoid receptor 2 [4] and at Cannabinoid receptor 1 [5] was below 5.00 throughout.

Turning to `CCOC(=O)CNC(=O)CCCC(=O)/C=C/c1ccc2ccccc2c1`, the Activity is 41.7% at Cannabinoid receptor 2 [1] and 41.5% at Cannabinoid receptor 1 [2]. The inhibition result in assay [3] was “inactive”. Besides, the negative logarithm of the IC50 (pIC50) on Cannabinoid receptor 2 [4] and at Cannabinoid receptor 1 [5] was below 5.00 in each case. Besides, the pKi at Cannabinoid receptor 2 [4] and at Cannabinoid receptor 1 [5] was below 5.00 each time.

With `O=C(/C=C/c1ccc2ccccc2c1)CCC(=O)NC1CC1`, the Activity stood at 35.6% at Cannabinoid receptor 2 [1] and 3.25% at Cannabinoid receptor 1 [2]. In addition, the inhibition entry in assay [3] was “inactive”. The pIC50 at Cannabinoid receptor 2 [4] and on Cannabinoid receptor 1 [5] was below 5.00 each time. Besides, the pKi on Cannabinoid receptor 2 [4] and at Cannabinoid receptor 1 [5] was below 5.00 throughout.

Consider `O=C(/C=C/c1ccc2ccccc2c1)CCCC(=O)NC1CC1`, for which the results for the Activity on Cannabinoid receptor 2 [1] and on Cannabinoid receptor 1 [2] were 56.7% and 15.3%, respectively. Further, the inhibition result in assay [3] was “inactive”. Moreover, the pIC50 is 5.10 at Cannabinoid receptor 2 [4] and below 5.00 on Cannabinoid receptor 1 [5]. Besides, the pKi on Cannabinoid receptor 2 [4] was 5.69; at Cannabinoid receptor 1 [5], below 5.00. Further, the Ratio Ki in the assay listed under Homo sapiens was above 4.9.

On to `O=C(O)CCCC(=O)/C=C/c1ccc2ccccc2c1`, for which the Activity turned out to be 23.4% on Cannabinoid receptor 2 [1] and 21.5% at Cannabinoid receptor 1 [2]. Also, the inhibition result in assay [3] is “inactive”. For the same compound, the pIC50 at Cannabinoid receptor 2 [4] and at Cannabinoid receptor 1 [5] was below 5.00 in each case. The negative-log Ki (pKi) on Cannabinoid receptor 2 [4] and on Cannabinoid receptor 1 [5] was below 5.00 each time.
